Measurements: ChEMBL document CHEMBL3352626, “Synthesis and biological evaluation of novel oxindole-based RTK inhibitors as anti-cancer agents” (Bioorg Med Chem, 2014)

Legend:
[1] = Antiproliferative activity against human H460 cells at 10 uM after 72 hrs by MTS assay; format: functional, NCI-H460
U-251 = assay: Antiproliferative activity against human U251 cells at 10 uM after 72 hrs by MTS assay; format: functional
Method in brief: (§1)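 Single-concentration screen. Cells at 4 × 10^4 cells/ml, seeded and incubated overnight, then given 10 µM compound in DMSO for 72 h (37 °C, 5% CO2), with DMSO-only controls. MTS added for 4 h and A490 read. Percent inhibition = (1 − OD490 treated/OD490 control) × 100, from triplicate experiments.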

[2] = Antiproliferative activity against human Bel7402 cells at 10 uM after 72 hrs by MTS assay; format: functional, Bel-7402
[3] = Antiproliferative activity against human SGC7901 cells at 10 uM after 72 hrs by MTS assay; format: functional, SGC-7901
NCI-H1975 = assay: Antiproliferative activity against human NCI-H1975 cells at 10 uM after 72 hrs by MTS assay; format: functional; method in brief: as §1
[4] = Antiproliferative activity against human PM8910 cells at 10 uM after 72 hrs by MTS assay; format: functional
[5] = Antiproliferative activity against human SKBR3 cells at 10 uM after 72 hrs by MTS assay; format: functional, SK-BR-3; method in brief: as §1
[6] = Antiproliferative activity against human HCC827 cells at 10 uM after 72 hrs by MTS assay; format: functional
A549 = assay: Antiproliferative activity against human A549 cells at 10 uM after 72 hrs by MTS assay; format: functional

Row | Structure (SMILES) | Activity [1] [%] | Activity (U-251) [%] | Activity [2] [%] | Activity [3] [%] | Activity (NCI-H1975) [%] | Activity [4] [%] | Activity [5] [%] | Activity [6] [%] | Activity (A549) [%]
1 | O=C1Nc2ncccc2/C1=C/c1ccc(N2CCN(C(=O)c3ccccc3)CC2)cc1 | 17.24 | 3.44 | 17.58 | 15.99 | 35.62 | 13.74 | 9.07 | 21.77 | 10.59
2 | O=C1Nc2ncccc2/C1=C/c1c[nH]c2ccccc12 | 7.2 | 0.83 | 18.98 | 24.68 | 13.11 | 3.22 | 2.64 | 7.27 | 5.4
3 | O=C1Nc2ccc(Cl)cc2/C1=N/c1ccc2cc[nH]c2c1 | 17.08 | -5.47 | 5.59 | -0.27 | 47.6 | 11.93 | 14.03 | 24.95 | 10.2
4 | O=C1Nc2ccc(Cl)cc2/C1=N/c1ccc2[nH]ccc2c1 | 9.99 | 26.95 | 13.44 | 12.49 | 21.92 | 10.94 | 11.83 | 20.17 | -10.32
5 | O=C1Nc2ccccc2/C1=C/c1ccc(N2CCOCC2)cc1 | 26.56 | 1.92 | 23.53 | 17.89 | 28.96 | 14.19 | 11.93 | 34.26 | 37.09
6 | O=CN1CCN(c2ccc(/C=C3\C(=O)Nc4ncccc43)cc2)CC1 | 13.68 | -12.2 | 15.45 | 9.66 | 23.51 | 10.13 | 7.8 | 14.61 | 0.14
7 | O=C1Nc2ccc(Cl)cc2/C1=N/NC(=O)c1ccco1 | 17.15 | 12.52 | 12.57 | 10.02 | 27.45 | 15.69 | 23.68 | 7.22 | 11.52
8 | O=C1Nc2ccc(Cl)cc2/C1=C/c1c[nH]c2ncccc12 | 48.99 | 5.49 | 34.51 | 31.4 | 48.72 | 29.28 | 10.07 | 25.9 | 34.13
9 | Nc1nc(N2CCOCC2)ccc1/N=C1\C(=O)Nc2ccc(Cl)cc21 | 37.48 | -0.07 | 18.8 | 18.63 | 56.34 | 26.03 | 17.97 | 33.66 | 34.07
10 | O=C1Nc2ncccc2/C1=C/c1ncc[nH]1 | 13.74 | -2.99 | 3.18 | 12.69 | 22.81 | 0.71 | -0.35 | -5.39 | 6.76
11 | O=C1Nc2ccccc2/C1=C/c1ccc(N2CCN(C(=O)c3ccccc3)CC2)cc1 | 35.67 | 11.33 | 30.87 | 23.7 | 42.39 | 40.43 | 27.26 | 53.47 | 23.47
12 | CCOC(=O)c1ccc(/N=C2\C(=O)Nc3ccc(Cl)cc32)c(N2CCOCC2)n1 | 14.19 | 7.69 | 8.58 | 2.89 | 34.78 | 21.97 | 14.58 | 18.58 | 24.53
13 | COc1cc(OC)c(/C=C2\C(=O)Nc3ncccc32)c(OC)c1 | 53.98 | 7.46 | 40.41 | 35.63 | 66.49 | 41.21 | 2.1 | 17.03 | 39.96
14 | Cc1cc2cc(/N=C3\C(=O)Nc4ccc(Cl)cc43)ccc2[nH]1 | 8.51 | 7.94 | 6.73 | 7.05 | 26.35 | 12.97 | 9.84 | 23.12 | 7.35
15 | O=C1Nc2ccc(Cl)cc2/C1=N/c1ccc2ncccc2c1 | 24.3 | -1.16 | 0.92 | 11.48 | 48.22 | 17.04 | 24.97 | 36.53 | 33.82
16 | C=CC(=O)N1CCN(c2ccc(/C=C3\C(=O)Nc4ncccc43)cc2)CC1 | 7.69 | 12.58 | 12.29 | 6.35 | 35.6 | 19.94 | 13.65 | 22.4 | 25.1
17 | Cn1cc(/C=C2/C(=O)Nc3ncccc32)c2ccccc21 | 19.17 | -0.65 | 24.47 | 22.39 | 38.04 | 22.23 | 8.29 | 37.21 | 11.36
18 | O=C1Nc2ccc(Cl)cc2/C1=N/NC(=O)c1ccc(N2CCOCC2)c([N+](=O)[O-])c1 | 7.06 | -8.37 | 0.27 | 0.54 | 17.93 | 8.98 | 11.88 | 3.85 | 7.93
19 | O=C1Nc2ncccc2/C1=C/c1c[nH]c2ccc(Br)cc12 | 39.48 | 5.06 | 42.22 | 32.51 | 71.46 | 40.59 | 27.26 | 39.64 | 29.66
20 | O=C1Nc2ccc(Cl)cc2/C1=N/c1ccc2nc(S)[nH]c2c1 | 5.31 | -4.89 | 10.23 | 4.79 | 26.56 | 10.36 | 8.27 | 19.19 | 11.87
21 | O=C1Nc2ncccc2/C1=C/c1ccccc1C(F)(F)F | 16.53 | -5.87 | 7.05 | 13.97 | 31.12 | 29.66 | 5.96 | 1.3 | 11.09
22 | O=CN1CCN(c2ccc(/C=C3\C(=O)Nc4ccccc43)cc2)CC1 | 32.06 | 2.24 | 25.97 | 16.5 | 27.15 | 27.47 | 7.42 | 26.61 | 25.54
23 | CCn1c2ccccc2c2cc(/N=C3/C(=O)Nc4ccc(Cl)cc43)ccc21 | 30.28 | 8.03 | 16.52 | 15.22 | 59.78 | 24.55 | 20.02 | 37.81 | 26.46
24 | CCOC(=O)c1ccc(/N=C2\C(=O)Nc3ccc(Cl)cc32)c(Nc2cc(OC)cc(OC)c2)c1 | 57.08 | 7.98 | 28.63 | 64.74 | 65.83 | 42.24 | 41.17 | 41.43 | 32.9
25 | O=C1Nc2ncccc2/C1=C/c1ccc(N2CCN(C(=O)CCCl)CC2)cc1 | 7.98 | -2.81 | 12.01 | 5.55 | 17.66 | 14.97 | 10.56 | 13.18 | 5.2
26 | O=C1Nc2ncccc2/C1=C/c1ccc(N2CCOCC2)cc1 | 32.46 | -3.95 | 9.16 | 21.38 | 9.21 | -1.48 | 2.52 | 10.19 | 12.18
